Results from ChEMBL document CHEMBL4261600 (Eur J Med Chem, 2018).

What was measured:
[1] = system: HL-60; experiment: Induction of apoptosis in human HL60 cells assessed as decrease in MCL-1 level after 2 hrs by immunoblotting analysis; assay type: functional, cell-based
[2] = system: MV4-11; experiment: Induction of apoptosis in human MV4-11 cells assessed as decrease in c-MYC level after 2 hrs by immunoblotting analysis; assay type: functional, cell-based
[3] = Cmax in beagle dog at 2 mg/kg, iv by LC-MS/MS analysis; assay type: ADME, organism-based, Canis lupus familiaris; parameters: dose 2 mg/kg, route intravenous; conditions: in vivo
[4] = Clearance in mouse at 3 mg/kg, iv by LC-MS/MS analysis; assay type: ADME, organism-based; conditions: in vivo
[5] = MRT (0 to t) in mouse at 3 mg/kg, iv by LC-MS/MS analysis; assay type: ADME, organism-based; conditions: in vivo
[6] = Oral bioavailability in Sprague-Dawley rat at 20 mg/kg by LC-MS/MS analysis; assay type: ADME, organism-based; conditions: in vivo
[7] = system: Canis familiaris; experiment: Oral bioavailability in beagle dog at 10 mg/kg by LC-MS/MS analysis; assay type: ADME, organism-based, Canis lupus familiaris; conditions: in vivo
[8] = biological target: Activin receptor type-1 (Homo sapiens) (UniProt Q04771); experiment: Binding affinity to wild-type human ACVR1 (C188 to C509 residues) expressed in bacterial expression system assessed as remaining unbound target protein level at 1000 nM by Kinomescan method relative to control
How it was run: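 KINOMEscan competitive binding profile at 1 μM inhibitor. Remaining target binding reported as percent of DMSO control.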

[9] = biological target: RAC-gamma serine/threonine-protein kinase (Homo sapiens) (UniProt Q9Y243); experiment: Binding affinity to wild-type human partial length AKT3 expressed in bacterial expression system assessed as remaining unbound target protein level at 1000 nM by Kinomescan method relative to control
How it was run: (§1)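 Profiled in a KINOMEscan binding panel with the inhibitor at a single concentration of 1 μM. Binding to each kinase was read out as percent of control, relative to a DMSO control. Strong binders were defined as those with a percent control value below 1.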

[10] = biological target: Calcium/calmodulin-dependent protein kinase type II subunit delta (Homo sapiens) (UniProt Q13557); experiment: Binding affinity to wild-type human partial length CAMK2D (M1 to E329 residues) expressed in bacterial expression system assessed as remaining unbound target protein level at 1000 nM by Kinomescan method relative to control; how it was run: as §1
[11] = biological target: Cyclin-dependent kinase-like 2 (Homo sapiens) (UniProt Q92772); experiment: Binding affinity to wild-type human partial length CDKL2 (M1 to D327 residues) expressed in bacterial expression system assessed as remaining unbound target protein level at 1000 nM by Kinomescan method relative to control
How it was run: (§2)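 KINOMEscan competition binding profile across a panel of 468 kinases and mutants, with the inhibitor tested at a single concentration of 1 μM. Binding is reported as percent of control, meaning signal relative to a DMSO control.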

[12] = biological target: Epithelial discoidin domain-containing receptor 1 (Homo sapiens) (UniProt Q08345); experiment: Binding affinity to wild-type human partial length DDR1 (R565 to V876 residues) expressed in bacterial expression system assessed as remaining unbound target protein level at 1000 nM by Kinomescan method relative to control
[13] = system: Epidermal growth factor receptor (Homo sapiens), P00533 [L858R]; experiment: Binding affinity to human partial length EGFR L858R mutant (R669 to V1011 residues) expressed in bacterial expression system assessed as remaining unbound target protein level at 1000 nM by Kinomescan method relative to control
How it was run: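 KINOMEscan competition-binding profiling across the panel of 468 kinases and mutants, with inhibitor tested at 1 μM. Binding is expressed as percent of control, with DMSO as the reference control.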

[14] = biological target: Tyrosine-protein kinase Fyn (Homo sapiens) (UniProt P06241); experiment: Binding affinity to wild-type human partial length FYN (T243 to L534 residues) expressed in bacterial expression system assessed as remaining unbound target protein level at 1000 nM by Kinomescan method relative to control
[15] = biological target: G protein-coupled receptor kinase 3 (Homo sapiens) (UniProt P35626); experiment: Binding affinity to wild-type human full length GRK3 (M1 to L688 residues) expressed in mammalian expression system assessed as remaining unbound target protein level at 1000 nM by Kinomescan method relative to control; how it was run: as §2
[16] = biological target: Interleukin-1 receptor-associated kinase 4 (Homo sapiens) (UniProt Q9NWZ3); experiment: Binding affinity to wild-type human partial length IRAK4 (M1 to S460 residues) expressed in mammalian expression system assessed as remaining unbound target protein level at 1000 nM by Kinomescan method relative to control
How it was run: (§3)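 KINOMEscan binding panel of 468 kinases/mutants. Inhibitor was tested at a single concentration of 1 μM. Binding is reported as percent of control, defined relative to a DMSO control.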

[17] = biological target: MAP kinase-activated protein kinase 2 (Homo sapiens) (UniProt P49137); experiment: Binding affinity to wild-type human partial length MAPKAPK2 (V48 to D345 residues) expressed in bacterial expression system assessed as remaining unbound target protein level at 1000 nM by Kinomescan method relative to control; how it was run: as §3
[18] = biological target: MAP/microtubule affinity-regulating kinase 3 (Homo sapiens) (UniProt P27448); experiment: Binding affinity to wild-type human full length MARK3 (M1 to L729 residues) expressed in bacterial expression system assessed as remaining unbound target protein level at 1000 nM by Kinomescan method relative to control
How it was run: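 Single-point competition binding screen across a panel of 468 kinases and mutants, with the inhibitor at 1 μM. Binding is read out as percent of a DMSO control, and targets below 1 percent control were classed as strong binders.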

[19] = biological target: Microtubule-associated serine/threonine-protein kinase 1 (Homo sapiens) (UniProt Q9Y2H9); experiment: Binding affinity to wild-type human partial length MAST1 (S346 to V730 residues) expressed in mammalian expression system assessed as remaining unbound target protein level at 1000 nM by Kinomescan method relative to control
[20] = biological target: Serine/threonine-protein kinase pim-1 (Homo sapiens) (UniProt P11309); experiment: Binding affinity to wild-type human partial length PIM1 (A15 to K313 residues) expressed in bacterial expression system assessed as remaining unbound target protein level at 1000 nM by Kinomescan method relative to control
[21] = biological target: Tyrosine-protein kinase receptor Tie-1 (Homo sapiens) (UniProt P35590); experiment: Binding affinity to wild-type human partial length TIE1 (T819 to A1138 residues) expressed in bacterial expression system assessed as remaining unbound target protein level at 1000 nM by Kinomescan method relative to control
[22] = biological target: TRAF2 and NCK-interacting protein kinase (Homo sapiens) (UniProt Q9UKE5); experiment: Binding affinity to wild-type human partial length TNIK (D4 to K311 residues) expressed in bacterial expression system assessed as remaining unbound target protein level at 1000 nM by Kinomescan method relative to control
[23] = biological target: Vascular endothelial growth factor receptor 2 (Homo sapiens, UniProt P35968); experiment: Binding affinity to wild-type human partial length VEGFR2 (R787 to P1253 residues) expressed in mammalian expression system assessed as remaining unbound target protein level at 1000 nM by Kinomescan method relative to control; conditions: read-out: Activity
[24] = biological target: Cyclin-Y/Cyclin-dependent kinase 16 (Homo sapiens, UniProt Q00536); experiment: Inhibition of recombinant GST-tagged inactive state of human CDK16 (108 to end residues)/cyclin Y (2 to end residues); assay type: protein-complex assay

## COCCN[C@H]1CC[C@H](Nc2cc(-c3csc(NCC4(C#N)CCOCC4)n3)c(Cl)cn2)CC1
[1]
  Activity: Dose-dependent effect
[2]
  Activity: Dose-dependent effect
[3]
  Cmax: 414 ng/mL
[4]
  clearance: 123 mL/min/kg
[5]
  MRT last: 1.25 h
[6]
  bioavailability: 45.1%
[7]
  F: 39.15%
[8]
  Activity: 91%
[9]
  Activity: 100%
[10]
  Activity: 83%
[11]
  Activity: 63%
[12]
  Activity: 89%
[13]
  Activity: 85%
[14]
  Activity: 83%
[15]
  Activity: 42%
[16]
  Activity: 81%
[17]
  Activity: 99%
[18]
  Activity: 100%
[19]
  Activity: 88%
[20]
  Activity: 55%
[21]
  Activity: 80%
[22]
  Activity: 64%
[23]
  activity at 1 µM: 98%
[24]
  IC50: 292 nM
